Assay results: ChEMBL document CHEMBL1833877, “Antinociceptive properties of bergenin” (J Nat Prod, 2011)
Active and inactive are the calls of the source.

Legend:
Mus musculus [1] = test: Inhibition of IL10 production in Freund's complete adjuvant-induced C57BL/6 mouse paw at 100 mg/kg, ip administered 40 mins before CFA challenge measured after 3 hrs by ELISA; assay type: functional, organism-based; set-up: dose 100 mg/kg
Method in brief: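 C57BL/6 wild-type mice received an ip dose 40 min before intraplantar CFA. Paw tissue IL-10 was read by ELISA 3 h after CFA, on protein extracts in PBS/0.4 M NaCl/Tween 20 with protease inhibitors. A saline group got 20 μL intraplantar saline instead. n = 6/group, means ± SEM, two-way ANOVA with Bonferroni.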

Mus musculus [2] = test: Antinociceptive activity against Freund's complete adjuvant-induced paw inflammation in mouse assessed as reduction in paw edema at 100 mg/kg, ip administered 40 mins before CFA challenge measured after 6 hrs; assay type: functional, organism-based; set-up: dose 100 mg/kg
Method in brief: (§1)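 CFA (20 μL, 1 mg/mL heat-killed M. tuberculosis) was injected sc into the right hind plantar surface. Treatment was ip in 2% DMSO/saline 40 min before. Paw volume was read by plethysmometer before and after CFA, and edema taken as the volume difference (mm3/paw). n = 6 mice/group, means ± SEM, two-way ANOVA with Bonferroni.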

Mus musculus [3] = test: Effect on baseline nociceptive threshold in Freund's complete adjuvant-induced mouse at 50 to 100 mg/kg, ip administered 40 mins before CFA challenge measured 2 to 6 hrs; assay type: functional, organism-based
Mus musculus [4] = test: Toxicity in mouse assessed as necrosis in gastric mucosa at 50 mg/kg, ip for seven consecutive days relative to control; assay type: organism-based; set-up: dose 50 mg/kg, route intraperitoneal; settings: in vivo
Method in brief: (§2)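 After 7 daily ip doses, stomachs were cryosectioned at 3 μm and stained with H&E. Sections were scored blind 0–4 for inflammatory infiltrate, edema, epithelial loss and necrosis. Ten fields (40×) were read per section, means ± SEM.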

Mus musculus [5] = test: Toxicity in mouse assessed as leukogram at 50 mg/kg, ip for seven consecutive days relative to control; assay type: organism-based; set-up: dose 50 mg/kg, route intraperitoneal; settings: in vivo
Method in brief: (§3)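 Mice were weighed and dosed ip once daily for 7 consecutive days, vehicle controls alongside, and monitored for toxic signs and general appearance. At the end, retro-orbital blood was taken under light anesthesia for leukocyte counts. Serum, from blood centrifuged at 2500 rpm for 15 min without anticoagulant, was used for ALT and AST.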

Mus musculus [6] = test: Toxicity in mouse assessed as leukogram at 100 mg/kg, ip for seven consecutive days relative to control; assay type: organism-based; set-up: dose 100 mg/kg, route intraperitoneal; settings: in vivo; method in brief: as §3
Mus musculus [7] = test: Inhibition of TNF-alpha production in Freund's complete adjuvant-induced mouse at 50 mg/kg, ip administered 40 mins before CFA challenge measured after 2 hrs by ELISA; assay type: functional, organism-based; set-up: dose 50 mg/kg
Method in brief: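 CFA was given intraplantar, with ip dosing (2% DMSO/saline vehicle) 40 min earlier. At 2 h, paw skin was taken under terminal halothane anesthesia. Tissue was extracted (100 mg/mL PBS with 0.4 M NaCl, 0.05% Tween 20 and protease inhibitors) and centrifuged at 3000g for 10 min. Supernatant was assayed by mouse ELISA, in pg/mL. n = 6/group.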

Mus musculus [8] = test: Toxicity in mouse assessed as liver function measuring serum ALT level at 50 mg/kg, ip for seven consecutive days relative to control; assay type: organism-based; set-up: dose 50 mg/kg, route intraperitoneal; settings: in vivo; method in brief: as §3
Mus musculus [9] = test: Antinociceptive activity against Freund's complete adjuvant-induced paw inflammation in mouse assessed as reduction in mechanical hyperalgesia at 50 mg/kg, ip administered 40 mins before CFA challenge measured after 2 to 6 hrs; assay type: functional, organism-based; set-up: dose 50 mg/kg
Method in brief: (§4)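 Mice, lightly halothane-anesthetized, got 20 μL complete Freund's adjuvant (1 mg/mL heat-killed M. tuberculosis in paraffin oil/mannide monooleate) sc into the right hind plantar surface. Treatment was ip in 2% DMSO/saline 40 min before CFA. Mechanical threshold was read with von Frey filaments by the up-down method at 2, 4 and 6 h. n = 6 mice/group, means ± SEM, two-way ANOVA with Bonferroni.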

Mus musculus [10] = test: Toxicity in mouse assessed as renal function measuring serum urea level at 100 mg/kg, ip for seven consecutive days relative to control; assay type: organism-based; set-up: dose 100 mg/kg, route intraperitoneal; settings: in vivo
Method in brief: (§5)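 Once-daily ip dosing for seven consecutive days in male mice (22–28 g), with vehicle (2% DMSO in saline) as control. At the end of treatment, blood taken from the retro-orbital plexus under light anesthesia. Serum obtained without anticoagulant by centrifugation at 2500 rpm for 15 min, then assayed biochemically for urea and creatinine. Means ± SEM, 6–9 animals per group.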

Mus musculus [11] = test: Antinociceptive activity against formalin-induced pain in mouse assessed as paw licking during early phase (0 to 10 mins) at 50 mg/kg, ip administered 40 mins before formalin challenge; assay type: functional, organism-based; set-up: dose 50 mg/kg
Method in brief: (§6)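 Mice were acclimated 30 min in an observation chamber, then given 20 μL of 2.5% formalin sc into the dorsal hind paw. Dosing was ip (2% DMSO/saline vehicle) 40 min beforehand. Time spent licking the injected paw was scored over 0–10 min and 10–60 min. n = 6/group, means ± SEM, ANOVA with Tukey.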

Mus musculus [12] = test: Toxicity in mouse assessed as liver function measuring serum AST level at 100 mg/kg, ip for seven consecutive days relative to control; assay type: organism-based; set-up: dose 100 mg/kg, route intraperitoneal; settings: in vivo; method in brief: as §3
Mus musculus [13] = test: Antinociceptive activity against formalin-induced pain in mouse assessed as paw licking during late phase (10 to 60 mins) at 50 mg/kg, ip administered 40 mins before formalin challenge; assay type: functional, organism-based; set-up: dose 50 mg/kg; method in brief: as §6
Mus musculus [14] = test: Antinociceptive activity against Freund's complete adjuvant-induced paw inflammation in mouse assessed as reduction in paw edema at 50 mg/kg, ip administered 40 mins before CFA challenge measured after 6 hrs; assay type: functional, organism-based; set-up: dose 50 mg/kg; method in brief: as §1
Mus musculus [15] = test: Toxicity in mouse assessed as renal function measuring serum creatinine level at 100 mg/kg, ip for seven consecutive days relative to control; assay type: organism-based; set-up: dose 100 mg/kg, route intraperitoneal; settings: in vivo; method in brief: as §5
Mus musculus [16] = test: Toxicity in mouse assessed as reduction in corporal mass at 100 mg/kg, ip for seven consecutive days relative to control; assay type: organism-based; set-up: dose 100 mg/kg, route intraperitoneal; settings: in vivo; method in brief: as §3
Mus musculus [17] = test: Toxicity in mouse assessed as gastric inflammation at 50 mg/kg, ip for seven consecutive days relative to control; assay type: organism-based, Stomach; set-up: dose 50 mg/kg, route intraperitoneal; settings: in vivo; method in brief: as §2
Mus musculus [18] = test: Toxicity in mouse assessed as edema in gastric mucosa at 100 mg/kg, ip for seven consecutive days relative to control; assay type: organism-based; set-up: dose 100 mg/kg, route intraperitoneal; settings: in vivo; method in brief: as §2
Mus musculus [19] = test: Toxicity in mouse assessed as edema in gastric mucosa at 50 mg/kg, ip for seven consecutive days relative to control; assay type: organism-based; set-up: dose 50 mg/kg, route intraperitoneal; settings: in vivo; method in brief: as §2
Mus musculus [20] = test: Neurotoxicity in mouse assessed as effect on motor coordination by measuring reduced latency at 100 mg/kg, ip after 40 mins by rotarod test; assay type: toxicity, organism-based; set-up: dose 100 mg/kg, route intraperitoneal; settings: in vivo
Method in brief: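 Mice were pre-selected 24 h earlier for staying on the bar for two 120 s periods. Rotarod was a 3 cm bar at 5 rpm. Mice were tested 40 min after ip dosing, with diazepam 10 mg/kg ip as reference. Time on the rod was recorded up to 120 s. n = 6/group.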

Mus musculus [21] = test: Toxicity in mouse assessed as inflammatory cell infiltrate in gastric mucosa at 50 mg/kg, ip for seven consecutive days relative to control; assay type: organism-based; set-up: dose 50 mg/kg, route intraperitoneal; settings: in vivo; method in brief: as §2
Mus musculus [22] = test: Antinociceptive activity against Freund's complete adjuvant-induced paw inflammation in mouse assessed as reduction in paw edema at 100 mg/kg, ip administered 40 mins before CFA challenge measured after 2 hrs; assay type: functional, organism-based; set-up: dose 100 mg/kg; method in brief: as §1
Mus musculus [23] = test: Antinociceptive activity against formalin-induced pain in mouse assessed as paw licking during late phase (10 to 60 mins) at 100 mg/kg, ip administered 40 mins before formalin challenge; assay type: functional, organism-based; set-up: dose 100 mg/kg; method in brief: as §6
Mus musculus [24] = test: Antinociceptive activity against Freund's complete adjuvant-induced paw inflammation in mouse assessed as reduction in mechanical hyperalgesia at 100 mg/kg, ip administered 40 mins before CFA challenge measured after 2 to 6 hrs; assay type: functional, organism-based; set-up: dose 100 mg/kg; method in brief: as §4
Mus musculus [25] = test: Neurotoxicity in mouse assessed as effect on motor coordination at 100 mg/kg, ip after 40 mins by Rotarod test; settings: in vivo

COc1c(O)cc2c(c1O)[C@@H]1O[C@H](CO)[C@@H](O)[C@H](O)[C@H]1OC2=O [BERGENIN]
inhibition (Mus musculus [1]): inactive
Activity (Mus musculus [2]): inactive
Activity (Mus musculus [3]): inactive
Activity (Mus musculus [4]): Non-toxic
Activity (Mus musculus [5]): Non-toxic
Activity (Mus musculus [6]): Non-toxic
inhibition (Mus musculus [7]): Active
Activity (Mus musculus [8]): Non-toxic
Activity (Mus musculus [9]): Active
Activity (Mus musculus [10]): Non-toxic
Activity (Mus musculus [11]): Active
Activity (Mus musculus [12]): Non-toxic
Activity (Mus musculus [13]): Active
Activity (Mus musculus [14]): inactive
Activity (Mus musculus [15]): Non-toxic
Activity (Mus musculus [16]): Non-toxic
Activity (Mus musculus [17]): Non-toxic
Activity (Mus musculus [18]): Non-toxic
Activity (Mus musculus [19]): Non-toxic
Activity (Mus musculus [20]): Non-toxic
Activity (Mus musculus [21]): Non-toxic
Activity (Mus musculus [22]): Active
Activity (Mus musculus [23]): Active
Activity (Mus musculus [24]): Active
Activity (Mus musculus [25]): Non-toxic
